Only some compounds are listed: those with a hit (about 3.7% of all), similar ones and a draw of the others.
Kir21 inh: Kir2.1 (mouse) channel inhibition | HEK293-Kir2.1, FluxOR thallium flux fluorescence; hits give low values | 310,000 tested, 0.85% active | P35561 | AID 1672 | B-score at 10 µM;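 active means fluorescence ratio B-score at or below minus 3 SD of library scores, with starting-brightness B-score within 2 SD, cut at about -4.2 in these data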;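 further: channel flux triggered by added potassium and thallium sulfate stimulus; B-score of peak minus minimum fluorescence over baseline after thallium stimulus; more negative B-score means stronger Kir2.1 block with less thallium influx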
KCNK3 inh: human KCNK3 channel inhibition, primary screen; O14649; 340,000 tested, 0.84% active; B-score at 10 µM; CHO-KCNK3 thallium flux, FluxOR fluorescence; hits give low values; AID 602410;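 active means B-score under library mean minus 4 SD, starting fluorescence ratio at most library mean plus 5 SD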;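 further: more negative B-score means stronger inhibition of thallium flux through KCNK3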
Target sequence (O14649 whole entry, looked up): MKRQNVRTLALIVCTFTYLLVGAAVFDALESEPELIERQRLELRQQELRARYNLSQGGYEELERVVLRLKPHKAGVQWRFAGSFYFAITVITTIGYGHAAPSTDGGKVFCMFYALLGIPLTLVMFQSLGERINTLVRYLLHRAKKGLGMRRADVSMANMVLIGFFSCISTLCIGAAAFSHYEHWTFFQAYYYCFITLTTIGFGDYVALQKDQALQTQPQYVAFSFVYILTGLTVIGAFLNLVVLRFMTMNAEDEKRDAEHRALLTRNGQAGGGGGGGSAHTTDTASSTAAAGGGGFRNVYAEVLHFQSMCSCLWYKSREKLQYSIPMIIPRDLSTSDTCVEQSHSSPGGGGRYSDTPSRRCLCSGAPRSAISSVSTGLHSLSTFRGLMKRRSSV
KCNK9 block: human KCNK9 channel inhibition; HEK293 KCNK9, FluxOR thallium flux fluorescence; hits give low values; B-score at 10 µM; Q9NPC2; 310,000 tested, 1.2% active;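 active means ratio B-score over 3 SD below the library mean, with starting fluorescence within 5 SD of its mean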;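 further: negative B-score means less thallium flux so channel inhibition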
KCNQ1 pot: human KCNQ1 channel potentiation or activation. B-score at 10 µM. AID 2648. P51787. CHO-K1 KCNQ1, thallium flux FluxOR fluorescence; hits give high values. 310,000 tested, 0.35% active;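 active means fluorescence ratio B-score, a plate-corrected score, at least three library SD, with initial intensity B-score within 5 SD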
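assay system = KCNQ1-transfected CHO-K1 cells | medium = assay buffer with matched DMSO | probe or stimulus = depolarizing K+/Tl+ stimulus, K2SO4 and Tl2SO4 each 12.5 mM in 5x stock | dosing = single dose | incubation = dye 90 min, compound 20 min, room temperature | detection = kinetic FluxOR fluorescence, 10 s baseline plus 110 s post-stimulus | evaluation = ratio B score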
KCNQ1 inh: inhibitors of human KCNQ1 potassium channel; P51787; B-score at 10 µM; CHO-K1 KCNQ1, FluxOR thallium flux fluorescence; hits give high values; AID 2642; 310,000 tested, 1.3% active;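 active means compounds whose thallium flux B-score, printed positive for inhibition, exceeds three library SD while starting fluorescence stays within three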;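 further: channel opened by potassium depolarization with thallium stimulus after 20 min compound exposure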
hERG protect: shields human hERG channel from block by proarrhythmic agents; CHO-hERG, FluxOR thallium flux, dofetilide IC70 present; activation (rescue from dofetilide block), less the hit threshold, % at 10 µM; 310,000 tested, 0.51% active;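 active means activation above the mean of controls blocked by dofetilide plus 5 SD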;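 further: thallium influx through hERG after potassium depolarization seen as dye fluorescence rise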
KCNK9 inh conf: human KCNK9 inhibitor confirmation; shares compounds with KCNK9 block; HEK293 KCNK9 cells, FluxOR thallium flux fluorescence; inhibition, % at 10 µM; 4,900 tested, 43% active; AID 492992;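 active means thallium signal inhibited by more than 5 SD of the compound-free buffer control wells, on both duplicate plates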;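 further: 0% = assay buffer control wells without compound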
Kir2-1 spec: tests whether KCNK9 modulators also affect mouse Kir2.1. inhibition, % at 10 µM. Kir2.1 cells, FluxOR thallium flux fluorescence. 4,900 tested, 4% active. AID 492993. shares compounds with KCNK9 block;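 active means thallium signal drop more than 5 SD beyond the mean of the no-compound control wells, seen in both duplicate plates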;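 further: signal is fluorescence rise after thallium addition divided by baseline fluorescence; plate controls were assay buffer only for no effect and full block by chlorpromazine control for full effect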
HEK293 Tl ctr: non-induced cell nonspecific activity of KCNK9 modulators. 4,900 tested, 40% active. inhibition, % at 10 µM. non-induced KCNK9-HEK293, FluxOR thallium flux. shares compounds with KCNK9 block. AID 492997;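 active means thallium signal drop beyond 5 SD of the untreated control mean, on both duplicate plates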;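 further: plate controls were buffer only IC0 wells for no effect and SID17386958 at its maximal inhibitory level for full effect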
An asterisk follows results filed as active; i = inactive; . = no result given.

SMILES	Kir21 inh	KCNK3 inh	KCNK9 block	KCNQ1 pot	KCNQ1 inh	hERG protect	KCNK9 inh conf	Kir2-1 spec	HEK293 Tl ctr
CCOc1ccc(NS(=O)(=O)c2ccc(C(=O)N3CCCC(C)C3)cc2)cc1 (configuration not stated)	0.76	i	i	i	i	-14	i	i	i
COc1ccccc1NC(=O)c1nc(S(=O)(=O)Cc2ccccc2)ncc1Cl	0.09	i	i	i	i	-8	.	.	.
CC1Cc2ccccc2N1C(=O)CCn1c(=O)sc2ccccc21 (configuration not stated)	-3.7	i	i	i	i	-10	i	i	i
CCN(CC)C(=O)/C=C/c1ccccc1	.	i	.	.	.	.	.	.	.
Cc1ccc(C(=O)c2coc3c2C(=O)C(=O)c2ccccc2-3)cc1	-0.44	i	-9.4*	i	i	-9	i	i	i
CCN(CC(=O)Nc1cc(Cl)ccc1C)C(=O)C1COc2ccccc2O1 (configuration not stated)	.	i	.	.	.	.	.	.	.
COc1cccc(CN(C)C(=O)c2ccc(Oc3ccccc3)cc2)c1OC	0.1	i	i	i	i	-10	i	i	i
CCOc1ccc(S(=O)(=O)N2CCCC(C(=O)NCC3CCCO3)C2)cc1 (configuration not stated)	-1.4	i	i	i	i	-9	.	.	.
C/C(=N/NS(=O)(=O)c1cc(C)ccc1C)c1ccc2c(c1)OCO2	2.9	i	i	i	i	-10	.	.	.
CC/C(=C/c1sc2ccccc2[n+]1CC)SC	-0.16	i	i	i	i	-2	.	.	.
OC(CNCc1ccco1)COc1ccccc1 (configuration not stated)	-0.05	i	i	i	i	-4	.	.	.
O=C(Nc1cccc(-c2nnc(-c3ccccc3)o2)c1)c1ccc(Br)o1	0.05	i	-20*	i	i	-2	44%*	i	i
CCCCCN(C(=O)CCC(=O)OC(C)C(=O)c1ccc(CC)cc1)c1c(N)n(CCCC)c(=O)[nH]c1=O (configuration not stated)	.	i	.	.	.	.	.	.	.
CCCOc1ccc(C(NC(=O)CC(C)C)NC(=O)CC(C)C)cc1OC	0.02	i	i	i	i	-5	.	.	.
COc1ccc(C#Cc2ccc3c(=O)c4ccccc4n(C)c3c2)cc1	1.1	i	i	i	i	-15	i	i	i
CCOc1ccc(S(=O)(=O)N2CCN(Cc3ccc4c(c3)OCO4)CC2)cc1Cl	-0.09	i	i	i	i	-5	i	i	i
CC(C)[C@H](NC(=O)c1ccccc1Cl)C(=O)Nc1nc(-c2ccccn2)cs1	2.1	i	-9.3*	i	i	-8	42%*	i	34%*
CC1CCCCC1NC(=O)c1cccc(S(=O)(=O)N2CCN(Cc3ccccc3)CC2)c1 (configuration not stated)	1	i	i	i	i	-12	i	i	i
O=C(NC(=S)Nc1ccccc1C(=O)O)c1cncc(Br)c1	-0.24	i	i	i	i	-3	.	.	.
Cc1cccc(C(=O)Nc2ccc(NC(=O)c3ccccc3)cc2)c1	0.11	i	-11*	i	i	-2	54%*	i	i
O=C(N/N=C/c1cc(Br)cc(Br)c1O)c1cccc(S(=O)(=O)N2CCOCC2)c1	-0.21	i	-8.5*	i	i	-13	59%*	i	68%*
CCOC(=O)CN1C(=O)C(Sc2n[nH]c(-c3ccc(O)cc3)n2)CCc2ccccc21 (configuration not stated)	1.3	i	-9.4*	i	i	-20	36%*	i	i
S=c1[nH]nc(Cc2ccccc2)n1-c1cccc2ccccc12	-2.4	i	i	i	i	-14	i	i	i
O=C(NCc1ccc2c(c1)OCO2)c1cccc(S(=O)(=O)N2CCCC2)c1	0.14	i	i	i	i	-2	.	.	.
CCCCCCCn1c2c(c(=N)c3c1CCC3)CCCC2	-6.5*	i	-9.9*	i	6*	-28	70%*	78%*	36%*
SMILES	Kir21 inh	KCNK3 inh	KCNK9 block	KCNQ1 pot	KCNQ1 inh	hERG protect	KCNK9 inh conf	Kir2-1 spec	HEK293 Tl ctr
CN(C)CC/C=C1\c2cc(Cl)ccc2Sc2cc(F)c(F)cc21	-4.2*	i	i	i	i	-19	i	34%*	i
COCc1ccc(C(=O)N2CCCC(C(=O)c3ccc(Cl)cc3C)C2)o1 (configuration not stated)	-3.1	i	i	i	i	-9	i	i	i
C[C@@H]1O[C@@H](O[C@H]2[C@H](O[C@H]3C[C@]4(C)C(C[C@@H](O)C5C([C@]6(C)CC[C@@H](C(C)(C)O)O6)CC[C@]54C)[C@@]4(C)CC[C@H](O)C(C)(C)C34)O[C@H](CO)[C@@H](O)[C@@H]2O)[C@H](O)[C@H](O)[C@H]1O (some centres not stated)	.	i	.	.	.	.	.	.	.
CN1CCN(c2ccc([N+](=O)[O-])cc2NC(=O)c2cccs2)CC1	-1.2	i	i	i	i	-6	.	.	.
COc1ccc(CCN(C)C(=O)CN2C(=O)NC3(CCCc4ccccc43)C2=O)cc1OC (configuration not stated)	1.6	i	i	i	i	-7	.	.	.
O=C(c1ccc(Cl)c(S(=O)(=O)N2CCCCC2)c1)N1CCN(Cc2ccccc2)CC1	-0.57	i	i	i	i	-3	i	i	i
COc1ccc(Cl)cc1Nc1nc(C)nc2c1nnn2Cc1ccccc1	-0.4	i	i	i	i	-5	.	.	.
CCC(c1nnnn1Cc1ccco1)N1CCN(c2cc(Cl)ccc2C)CC1 (configuration not stated)	-0.2	i	-11*	i	i	-6	54%*	i	42%*
CCCCCCCCCC[N+](C)(C)CC/C=C1/c2ccccc2Sc2ccc(Cl)cc21	-0.81	i	-13*	i	i	-14	58%*	50%*	i
Cc1ccc(Cc2nnc3n(-c4cccc(C)c4)nc(C(=O)c4ccccc4)n3c2=O)cc1	0.16	i	i	i	i	-10	i	i	i
O=[N+]([O-])c1cc(CN2CCN(c3cccc(C(F)(F)F)c3)CC2)c2cccnc2c1O	-0.11	i	i	i	i	-3	i	i	i
O=C(NCCc1ccccc1)c1ccc2c(c1)OCCO2	0.87	i	i	i	i	-4	i	i	i
Cc1nc2sccn2c(=O)c1S(=O)(=O)N1CCN(c2cccc(Cl)c2)CC1	-0.04	i	i	i	i	-6	.	.	.
